Measured values from ChEMBL document CHEMBL1139516, “Optimization of amide-based inhibitors of soluble epoxide hydrolase with improved water solubility” (J Med Chem, 2005).
Converted amounts (≈) assume the structure as drawn.

Legend:
[1] = target: T1, Bifunctional epoxide hydrolase 2 (Homo sapiens, UniProt P34913); assay: Inhibitory concentration against human soluble epoxide hydrolase (sEH) at 0.24 uM
T1 sequence (P34913 whole entry): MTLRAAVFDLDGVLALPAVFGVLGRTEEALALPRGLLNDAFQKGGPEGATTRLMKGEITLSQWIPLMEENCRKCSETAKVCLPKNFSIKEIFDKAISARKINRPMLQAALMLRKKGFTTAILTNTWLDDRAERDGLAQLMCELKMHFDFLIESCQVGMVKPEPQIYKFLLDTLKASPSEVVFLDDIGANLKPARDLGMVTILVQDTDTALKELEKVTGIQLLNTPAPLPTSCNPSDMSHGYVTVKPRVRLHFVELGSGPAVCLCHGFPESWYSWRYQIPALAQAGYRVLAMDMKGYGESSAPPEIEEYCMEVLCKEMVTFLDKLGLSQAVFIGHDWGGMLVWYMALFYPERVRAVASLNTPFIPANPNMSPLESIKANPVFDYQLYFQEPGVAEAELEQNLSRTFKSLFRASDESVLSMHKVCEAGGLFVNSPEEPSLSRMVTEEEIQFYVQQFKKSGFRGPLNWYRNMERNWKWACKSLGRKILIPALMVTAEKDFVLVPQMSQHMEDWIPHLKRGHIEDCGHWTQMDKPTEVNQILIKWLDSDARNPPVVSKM

[2] = target: T2, Bifunctional epoxide hydrolase 2 (Mus musculus, UniProt P34914); assay: Inhibitory concentration against mouse soluble epoxide hydrolase (sEH) at 0.12 uM
T2 sequence (P34914 whole entry): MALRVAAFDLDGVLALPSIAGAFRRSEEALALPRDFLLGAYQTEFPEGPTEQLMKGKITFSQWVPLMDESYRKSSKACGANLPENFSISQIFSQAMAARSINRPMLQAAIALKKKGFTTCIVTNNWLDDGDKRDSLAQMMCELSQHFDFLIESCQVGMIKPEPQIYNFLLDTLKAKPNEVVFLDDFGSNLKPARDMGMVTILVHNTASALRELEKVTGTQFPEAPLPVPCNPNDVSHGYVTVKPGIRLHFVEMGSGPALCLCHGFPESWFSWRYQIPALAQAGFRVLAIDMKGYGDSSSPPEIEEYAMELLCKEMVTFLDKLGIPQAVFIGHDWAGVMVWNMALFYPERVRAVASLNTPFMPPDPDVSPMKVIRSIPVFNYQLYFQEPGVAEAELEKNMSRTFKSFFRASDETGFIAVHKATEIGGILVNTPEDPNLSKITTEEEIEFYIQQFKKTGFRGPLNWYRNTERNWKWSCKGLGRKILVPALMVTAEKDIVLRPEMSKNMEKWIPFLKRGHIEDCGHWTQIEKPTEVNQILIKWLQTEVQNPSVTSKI
Procedure, shortened: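 Recombinant murine enzyme, baculovirus-expressed, affinity-purified (≥97% pure). 0.12 μM enzyme preincubated with inhibitor 5 min at 30 °C in 0.1 M sodium phosphate pH 7.4 with 0.1 mg/mL BSA. Racemic 4-nitrophenyl-trans-2,3-epoxy-3-phenylpropyl carbonate added at 40 μM. 4-Nitrophenolate formation read at 405 nm over 1 min, 30 °C. Run in triplicate. IC50 regressed from ≥5 points, at least two on each side in the linear region.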

[3] = Partition coefficient (logP); assay type: physicochemical; conditions: octanol/water
Procedure, shortened: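 Calculated, not measured: Crippen's method estimate.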

[4] = Solubility in sodium phosphate buffer 0.1M, pH 7.4 at 25 +/-1.5 degree C; assay type: physicochemical; conditions: read-out: S
Procedure, shortened: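 Excess solid added to 0.1 M sodium phosphate pH 7.4 at 25 ± 1.5 °C. Suspension equilibrated by 1 h sonication, then 24 h shaking. Centrifuged 5 min at 200g. Absolute amount of dissolved compound then calculated.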

Question: Which IC50 [1] does the source give for `O=C(CC1CCCCC1)Nc1ccccc1CO` here?
Answer: > 100 µM

Question: What about the IC50 [2] of the same molecule?
Answer: > 100 µM

Question: With `O=C(Nc1ccccc1CO)NC1CCCCC1` as the molecule, how does the IC50 [1] read?
Answer: > 100 µM

Question: And the IC50 [2]?
Answer: > 100 µM

Question: What does the source list for `CCCCCOC(=O)CCCOC(=O)Oc1cccc(Cl)c1`?
Answer: IC50 [1]: > 100 µM; IC50 [2]: > 100 µM

Question: With `CCCCCOC(=O)CCCNC(=O)C12CC3CC(CC(C3)C1)C2` as the molecule, how does the IC50 [1] read?
Answer: 9.4 µM

Question: What about the IC50 [2] of the same molecule?
Answer: 2.8 µM

Question: With `CCCCCCCCCCCC(=O)NC12CC3CC(CC(C3)C1)C2` as the molecule, how does the logP ([3]; read-out: logP) read?
Answer: 5.52

Question: What about the solubility [4] of the same molecule?
Answer: 0.42 µg/mL (≈ 1.26 µM)

Question: Which IC50 [1] does the source give for `COc1ccc(NC(=O)CC2CCCCC2)cc1` here?
Answer: 6.2 µM

Question: What does the source list for `CCCCCCCCCCNC(=O)CC12CC3CC(CC(C3)C1)C2`?
Answer: logP ([3]; read-out: logP): 5.64; solubility [4]: 0.32 µg/mL (≈ 0.959 µM)

Question: For `CCCCCOC(=O)CCCOC(=O)Cc1cccc(Cl)c1`, which IC50 [1] is on record?
Answer: > 100 µM

Question: What about the IC50 [2] of the same molecule?
Answer: > 100 µM

Question: Which IC50 [1] does the source give for `CCCCCOC(=O)CCCOC(=O)Nc1cccc(Cl)c1` here?
Answer: 25.2 µM

Question: And the IC50 [2]?
Answer: 17.4 µM

Question: For `CCCCCOC(=O)CCCCC(=O)NC12CC3CC(CC(C3)C1)C2`, which logP ([3]; read-out: logP) is on record?
Answer: 3.53

Question: And the solubility [4]?
Answer: 15.1 µg/mL (≈ 43.2 µM)

Question: With `CCCCCCC(O)CCCNC(=O)NC12CC3CC(CC(C3)C1)C2` (configuration not stated) as the molecule, how does the IC50 [1] read?
Answer: 0.13 µM

Question: What about the IC50 [2] of the same molecule?
Answer: 0.05 µM

Question: For `O=C(Cc1ccccc1CO)NC1CCCCC1`, which IC50 [1] is on record?
Answer: > 100 µM

Question: And the IC50 [2]?
Answer: > 100 µM

Question: With `CCCCCOC(=O)CCCNC(=O)NC12CC3CC(CC(C3)C1)C2` as the molecule, how does the logP [3] read?
Answer: 2.77

Question: What about the solubility [4] of the same molecule?
Answer: 1.44 µg/mL (≈ 4.11 µM)

Question: With `CCCCCOC(=O)CCCNC(=O)Oc1cccc(Cl)c1` as the molecule, how does the IC50 [1] read?
Answer: > 100 µM

Question: And the IC50 [2]?
Answer: > 100 µM

Question: What does the source list for `CCCCCOC(=O)CCCNC(=O)CC12CC3CC(CC(C3)C1)C2`?
Answer: logP ([3]; read-out: logP): 3.66; solubility [4]: 17.4 µg/mL (≈ 49.8 µM)

Question: Which logP ([3]; read-out: logP) does the source give for `CCCCCCCCCCNC(=O)NC12CC3CC(CC(C3)C1)C2` here?
Answer: 4.76

Question: What about the solubility [4] of the same molecule?
Answer: 0.5 µg/mL (≈ 1.49 µM)

Question: And the IC50 [1]?
Answer: 0.11 µM
